≈ marks a conversion by molar mass, not a printed value. Calls of active or inactive are those of the source. The calls are words filed in the database; no cut-off is given here.
Columns and labels:
[1] = Selectivity ratio IC50 for HDAC8 to IC50 for HDAC in human HeLa cells nuclear extract; type: cell-based; set-up: reference not given here
[2] = Selectivity index, ratio of IC50 for african green monkey (Cercopithecus aethiops) Vero cells to IC50 for Plasmodium falciparum D6
Plasmodium falciparum [3] = assay: Antimalarial activity against Plasmodium falciparum D6 after 72 hrs by alamar blue assay; type: functional, organism-based; details: D6, 72 h
DU-145 = assay: Antiproliferative activity against human DU145 cells after 72 hrs by MTS assay; type: functional
Outline: (§1)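 Cells kept at 37 °C, 5% CO₂ in recommended media; seeded in 96-well plates the day before, grown at least 24 h, then dosed 72 h with compounds diluted from 1000X DMSO stocks to give 0.1% DMSO final. MTS reagent added for 2 h; absorbance read at 490 nm; EC50 is concentration giving 50% loss of viability.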

Plasmodium falciparum [4] = assay: Antimalarial activity against Plasmodium falciparum W2 after 72 hrs by alamar blue assay; type: functional, organism-based; details: W2, 72 h
Leishmania donovani [5] = assay: Antileishmanial activity against Leishmania donovani promastigotes after 72 hrs by alamar blue assay; type: functional, organism-based
Histone deacetylase [6] = target: T1, Histone deacetylase (Plasmodium falciparum, UniProt Q9XYC7); assay: Inhibition of Plasmodium falciparum HDAC1
T1 sequence (Q9XYC7 whole entry): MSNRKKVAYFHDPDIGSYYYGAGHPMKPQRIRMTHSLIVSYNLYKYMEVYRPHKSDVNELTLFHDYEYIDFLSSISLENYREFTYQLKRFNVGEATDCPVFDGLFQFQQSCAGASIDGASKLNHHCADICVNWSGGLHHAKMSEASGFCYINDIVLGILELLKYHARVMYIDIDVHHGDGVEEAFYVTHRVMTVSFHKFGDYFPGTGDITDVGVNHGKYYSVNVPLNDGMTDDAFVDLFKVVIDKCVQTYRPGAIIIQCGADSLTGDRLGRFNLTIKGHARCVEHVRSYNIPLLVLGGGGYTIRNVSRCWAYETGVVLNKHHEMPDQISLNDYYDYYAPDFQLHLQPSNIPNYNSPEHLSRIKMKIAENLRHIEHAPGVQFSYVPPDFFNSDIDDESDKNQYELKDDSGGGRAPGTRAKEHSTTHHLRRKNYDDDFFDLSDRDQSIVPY

A549 = assay: Antiproliferative activity against human A549 cells after 72 hrs by MTS assay; type: functional; outline: as §1
MCF7 = assay: Antiproliferative activity against human MCF7 cells after 72 hrs by MTS assay; type: functional; outline: as §1
[7] = Antiproliferative activity against human Hs1.Lu cells after 72 hrs by MTS assay; type: cell-based
[8] = target: T2, Protein deacetylase HDAC6 (Homo sapiens, UniProt Q9UBN7); assay: Inhibition of HDAC6
T2 sequence (Q9UBN7 whole entry): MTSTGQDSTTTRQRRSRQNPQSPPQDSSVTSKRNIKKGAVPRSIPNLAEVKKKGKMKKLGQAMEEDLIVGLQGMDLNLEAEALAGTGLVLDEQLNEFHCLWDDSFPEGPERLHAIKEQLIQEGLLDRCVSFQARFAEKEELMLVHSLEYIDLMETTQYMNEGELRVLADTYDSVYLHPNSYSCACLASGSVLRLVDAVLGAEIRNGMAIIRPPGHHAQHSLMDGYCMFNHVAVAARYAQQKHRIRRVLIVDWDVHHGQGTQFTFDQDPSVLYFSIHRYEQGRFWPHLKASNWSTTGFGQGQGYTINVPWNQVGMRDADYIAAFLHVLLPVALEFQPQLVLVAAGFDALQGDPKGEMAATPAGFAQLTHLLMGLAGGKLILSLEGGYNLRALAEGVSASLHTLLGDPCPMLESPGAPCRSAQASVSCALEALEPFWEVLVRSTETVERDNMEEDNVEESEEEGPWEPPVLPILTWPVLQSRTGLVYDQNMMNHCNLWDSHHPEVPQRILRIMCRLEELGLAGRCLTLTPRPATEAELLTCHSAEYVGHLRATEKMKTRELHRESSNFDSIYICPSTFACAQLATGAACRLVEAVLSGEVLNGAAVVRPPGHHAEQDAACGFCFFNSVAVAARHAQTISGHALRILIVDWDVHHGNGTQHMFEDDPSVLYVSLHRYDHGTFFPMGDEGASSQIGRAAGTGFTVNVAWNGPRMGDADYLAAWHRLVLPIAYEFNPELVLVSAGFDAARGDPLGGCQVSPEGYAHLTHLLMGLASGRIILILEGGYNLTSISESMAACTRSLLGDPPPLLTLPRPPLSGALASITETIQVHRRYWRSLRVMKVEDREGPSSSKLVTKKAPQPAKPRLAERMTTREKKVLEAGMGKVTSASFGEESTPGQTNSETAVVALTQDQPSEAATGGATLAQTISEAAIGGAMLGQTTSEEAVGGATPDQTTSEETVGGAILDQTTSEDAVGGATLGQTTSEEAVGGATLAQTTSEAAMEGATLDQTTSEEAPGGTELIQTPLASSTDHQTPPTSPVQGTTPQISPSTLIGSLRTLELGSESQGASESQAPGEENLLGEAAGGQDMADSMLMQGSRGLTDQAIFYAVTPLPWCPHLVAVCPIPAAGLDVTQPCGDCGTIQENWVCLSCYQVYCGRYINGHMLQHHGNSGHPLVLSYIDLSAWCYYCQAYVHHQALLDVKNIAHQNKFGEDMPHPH

Histone deacetylase 8 = target: T3, Histone deacetylase 8 (Homo sapiens, UniProt Q9BY41); assay: Inhibition of HDAC8
T3 sequence (Q9BY41 whole entry): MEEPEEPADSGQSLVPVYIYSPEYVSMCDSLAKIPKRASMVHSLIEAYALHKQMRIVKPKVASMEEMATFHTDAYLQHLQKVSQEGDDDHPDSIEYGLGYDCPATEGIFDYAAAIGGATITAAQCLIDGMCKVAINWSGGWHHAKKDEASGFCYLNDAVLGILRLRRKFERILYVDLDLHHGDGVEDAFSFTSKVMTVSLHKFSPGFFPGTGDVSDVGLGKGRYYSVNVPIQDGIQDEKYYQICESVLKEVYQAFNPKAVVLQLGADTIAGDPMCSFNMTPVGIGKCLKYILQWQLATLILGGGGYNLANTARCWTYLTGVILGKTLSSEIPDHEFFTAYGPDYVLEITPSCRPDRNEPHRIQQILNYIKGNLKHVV

[9] = Selectivity index, ratio of IC50 for african green monkey (Cercopithecus aethiops) Vero cells to IC50 for Plasmodium falciparum W2
Histone deacetylase [10] = assay: Inhibition of HDAC in human HeLa cell nuclear extracts; type: protein assay
Leishmania donovani [11] = system: Leishmania donovani
[12] = Leishmania donovani, 72 h, read-out: IC50

For `CC[C@H]1OC(=O)[C@H](C)C(=O)[C@H](C)[C@@H](O[C@@H]2O[C@H](C)C[C@H](N(C)Cc3ccc(-c4cn(CCCCCCCCCC(=O)NO)nn4)cc3)[C@H]2O)[C@](C)(OC)C[C@@H](C)C2=NCCN3C(=O)O[C@@]1(C)[C@H]3[C@H]2C`, the Ratio IC50 [1] was 21.9, the selectivity ratio ([2]; vero) was > 4 and the IC50 (Plasmodium falciparum [3]) was 1.19 µg/mL (≈ 1.24 µM). For the same compound, the Activity (DU-145) was 4.83 µM, the IC50 (Plasmodium falciparum [4]) was 0.897 µg/mL (≈ 0.928 µM) and the IC90 (Leishmania donovani [5]; Leishmania donovani, 72 h) was 23.7 µg/mL (≈ 24.5 µM). The IC50 (Leishmania donovani [5]; [12]) was 4.8 µg/mL (≈ 4.97 µM), the IC50 (Histone deacetylase [6]) was 304 nM and the Activity (A549) was 2.81 µM. For the same compound, the Activity (MCF7) was 3.68 µM, the Activity [7] was > 10 µM and the IC50 [8] was 3200 nM. For the same compound, the IC50 (Histone deacetylase 8) was 4560 nM, the selectivity ratio ([9]; vero) was > 5.3 and the IC50 (Histone deacetylase [10]) was 208.2 nM.
`C[C@@H]1CC[C@H]2[C@@H](C)C(=O)O[C@@H]3O[C@@]4(C)CC[C@@H]1[C@]32OO4` [ARTEMISININ] showed an IC50 (Plasmodium falciparum [3]) of 0.0066 µg/mL (≈ 0.0234 µM).
For `CC[C@H]1OC(=O)[C@H](C)C(=O)[C@H](C)[C@@H](O[C@@H]2O[C@H](C)C[C@H](N(C)Cc3ccc(-c4cn(CCCCCC(=O)NO)nn4)cc3)[C@H]2O)[C@](C)(OC)C[C@@H](C)C2=NCCN3C(=O)O[C@@]1(C)[C@H]3[C@H]2C`, the Ratio IC50 [1] was 102, the selectivity ratio ([2]; vero) was > 5.3 and the IC50 (Plasmodium falciparum [3]) was 0.897 µg/mL (≈ 0.986 µM). For the same compound, the Activity (DU-145) was 1.64 µM, the IC50 (Plasmodium falciparum [4]) was 1.79 µg/mL (≈ 1.97 µM) and the IC50 (Leishmania donovani [5]) was “Not Active”. The IC50 (Histone deacetylase [6]) was 36 nM, the Activity (A549) was 1.17 µM and the IC90 (Leishmania donovani [11]) was “inactive”. The Activity (MCF7) was 1.26 µM, the Activity [7] was > 10 µM and the IC50 [8] was 1180 nM. The IC50 (Histone deacetylase 8) was 796 nM, the selectivity ratio ([9]; vero) was > 2.68 and the IC50 (Histone deacetylase [10]) was 7.77 nM.
For `CC[C@H]1OC(=O)[C@H](C)C(=O)[C@H](C)[C@@H](O[C@@H]2O[C@H](C)C[C@H](N(C)Cc3ccc(-c4cn(CCCCCCC(=O)NO)nn4)cc3)[C@H]2O)[C@](C)(OC)C[C@@H](C)C2=NCCN3C(=O)O[C@@]1(C)[C@H]3[C@H]2C`, the Ratio IC50 [1] was 529, the selectivity ratio ([2]; vero) was > 35 and the IC50 (Plasmodium falciparum [3]) was 0.137 µg/mL (≈ 0.148 µM). For the same compound, the Activity (DU-145) was 0.82 µM, the IC50 (Plasmodium falciparum [4]) was 0.133 µg/mL (≈ 0.144 µM) and the IC50 (Leishmania donovani [5]) was “Not Active”. For the same compound, the IC50 (Histone deacetylase [6]) was 10 nM, the Activity (A549) was 0.66 µM and the IC90 (Leishmania donovani [11]) was “inactive”. For the same compound, the Activity (MCF7) was 0.75 µM, the Activity [7] was > 10 µM and the IC50 [8] was 729 nM. The IC50 (Histone deacetylase 8) was 545 nM, the selectivity ratio ([9]; vero) was > 36 and the IC50 (Histone deacetylase [10]) was 1.03 nM.
For `CC[C@H]1OC(=O)[C@H](C)C(=O)[C@H](C)[C@@H](O[C@@H]2O[C@H](C)C[C@H](N(C)Cc3ccc(-c4cn(CCCCCCCCC(=O)NO)nn4)cc3)[C@H]2O)[C@](C)(OC)C[C@@H](C)C2=NCCN3C(=O)O[C@@]1(C)[C@H]3[C@H]2C`, the Ratio IC50 [1] was 17.5, the selectivity ratio ([2]; Vero cells) was > 3.7 and the IC50 (Plasmodium falciparum [3]) was 1.3 µg/mL (≈ 1.36 µM). It also gave an Activity (DU-145) of 3.89 µM, an IC50 (Plasmodium falciparum [4]) of 1.38 µg/mL (≈ 1.45 µM) and an IC90 (Leishmania donovani [5]; Leishmania donovani, 72 h) of 32.3 µg/mL (≈ 33.9 µM). For the same compound, the IC50 (Leishmania donovani [5]; [12]) was 14.9 µg/mL (≈ 15.6 µM), the IC50 (Histone deacetylase [6]) was 290 nM and the Activity (A549) was 2.48 µM. For the same compound, the Activity (MCF7) was 2.56 µM, the Activity [7] was > 10 µM and the IC50 [8] was 1920 nM. The IC50 (Histone deacetylase 8) was 2860 nM, the selectivity ratio ([9]; Vero cells) was > 3.5 and the IC50 (Histone deacetylase [10]) was 163.6 nM.
For `CC[C@H]1OC(=O)[C@H](C)C(=O)[C@H](C)[C@@H](O[C@@H]2O[C@H](C)C[C@H](N(C)Cc3ccc(-c4cn(CCCCCCCC(=O)NO)nn4)cc3)[C@H]2O)[C@](C)(OC)C[C@@H](C)C2=NCCN3C(=O)O[C@@]1(C)[C@H]3[C@H]2C`, the selectivity ratio ([2]; vero) was > 3.6, the IC50 (Plasmodium falciparum [3]) was 1.32 µg/mL (≈ 1.4 µM) and the Activity (DU-145) was 3.7 µM. The IC50 (Plasmodium falciparum [4]) was 1.47 µg/mL (≈ 1.57 µM), the IC90 (Leishmania donovani [5]; Leishmania donovani, 72 h) was 35.8 µg/mL (≈ 38.2 µM) and the IC50 (Leishmania donovani [5]; [12]) was 19.7 µg/mL (≈ 21 µM). It also gave an IC50 (Histone deacetylase [6]) of 40 nM, an Activity (A549) of 1.64 µM and an Activity (MCF7) of 1.35 µM. For the same compound, the Activity [7] was > 10 µM, the IC50 [8] was 1710 nM and the IC50 (Histone deacetylase 8) was 580 nM. For the same compound, the selectivity ratio ([9]; vero) was > 3.3 and the IC50 (Histone deacetylase [10]) was 104.2 nM.
`C[C@@H]1[C@H](O)[C@@H](C)/C=C/C=C/C=C/C=C/C=C/C=C/C=C/[C@H](O[C@@H]2O[C@H](C)[C@@H](O)[C@H](N)[C@@H]2O)C[C@@H]2O[C@](O)(C[C@@H](O)C[C@@H](O)[C@H](O)CC[C@@H](O)C[C@@H](O)CC(=O)O[C@H]1C)C[C@H](O)[C@H]2C(=O)O` [AMPHOTERICIN B] showed an IC90 (Leishmania donovani [5]; Leishmania donovani, 72 h) of 0.395 µg/mL (≈ 0.427 µM) and an IC50 (Leishmania donovani [5]; [12]) of 0.079 µg/mL (≈ 0.0855 µM).
With `O=C(CCCCCCC(=O)Nc1ccccc1)NO` [VORINOSTAT] the IC90 (Leishmania donovani [5]; Leishmania donovani, 72 h) was 51.7 µg/mL (≈ 196 µM).
`N=C(N)c1ccc(OCCCCCOc2ccc(C(=N)N)cc2)cc1` [PENTAMIDINE] gave an IC90 (Leishmania donovani [5]; Leishmania donovani, 72 h) of 2.45 µg/mL (≈ 7.2 µM) and an IC50 (Leishmania donovani [5]; [12]) of 1.17 µg/mL (≈ 3.44 µM).

Source: ChEMBL document CHEMBL1212894, “Non-peptide macrocyclic histone deacetylase inhibitors derived from tricyclic ketolide skeleton” (J Med Chem, 2010)
